Experimental data taken from ChEMBL document CHEMBL3352730, “Synthesis and effects on cell viability of flavonols and 3-methyl ether derivatives on human leukemia cells” (Eur J Med Chem, 2014).

Columns and labels:
[1] = Cytotoxicity against human HL60 cells after 72 hrs by MTT assay; assay type: functional, cell-based; settings: HL-60, 72 h
Outline: (§1)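 MTT colorimetric assay with 72 h continuous exposure. IC50 was fitted per experiment by non-linear regression. Values are means with SE from at least three independent experiments, each run in triplicate.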

[2] = test system: Raji; experiment: Cytotoxicity against human Raji cells after 72 hrs by MTT assay; assay type: functional, cell-based; outline: as §1
[3] = Cytotoxicity against human HL60/MX1 cells after 72 hrs by MTT assay; assay type: functional, cell-based; settings: HL60/MX1, 72 h; outline: as §1
[4] = test system: HL-60; experiment: Induction of apoptosis in human HL60 cells at 30 uM after 24 hrs by propidium iodide staining based flow cytometry (reference value: 3.8 +/- 0.6%); assay type: functional

Compound | IC50 [1] [µM] | other results
COc1ccc(-c2oc3ccccc3c(=O)c2OC)c(OC)c1 | 34 | 
COc1ccccc1-c1oc2ccccc2c(=O)c1OC | 98 | 
COc1ccc(-c2oc3ccccc3c(=O)c2O)c(OC)c1C | 32 | 
O=c1c(O)c(-c2ccc(O)c(O)c2)oc2cc(O)cc(O)c12 [QUERCETIN] | 47 | 
COc1cc([C@@H]2c3cc4c(cc3[C@@H](O[C@@H]3O[C@@H]5CO[C@@H](C)O[C@H]5[C@H](O)[C@H]3O)[C@H]3COC(=O)[C@H]23)OCO4)cc(OC)c1O [ETOPOSIDE] | 0.6 | 
COc1c(-c2ccc(Cl)cc2)oc2ccccc2c1=O | 26 | 
COc1ccc2c(=O)c(O)c(-c3cc(OC)c(OC)c(OC)c3)oc2c1 | 34 | 
COc1cc(-c2oc3ccccc3c(=O)c2O)cc(OC)c1OC | 138 | 
COc1ccc2c(=O)c(OC)c(-c3ccc(OC)c(C)c3OC)oc2c1 | 27 | 
O=c1c(O)c(-c2ccccc2Cl)oc2ccccc12 | 10.7 | IC50 [2]: > 30 µM; IC50 [3]: > 30 µM; Activity [4]: 14.9%
COc1ccc(-c2oc3ccccc3c(=O)c2O)c(OC)c1 | 53 | 
COc1ccccc1-c1oc2ccccc2c(=O)c1O | 30 | 
COc1ccc(-c2oc3cc(OC)ccc3c(=O)c2OC)cc1 | 122 | 
COc1ccc(-c2oc3cc(OC)ccc3c(=O)c2O)cc1 | 148 | 
COc1c(-c2ccc(Br)cc2)oc2ccccc2c1=O | 21 | 
COc1ccc2c(=O)c(OC)c(-c3cc(OC)c(OC)c(OC)c3)oc2c1 | 21 | 
COc1ccc(-c2oc3ccccc3c(=O)c2OC)cc1 | 39 | 
COc1c(-c2cccc3ccccc23)oc2ccccc2c1=O | 16 | 
COc1ccc(-c2oc3ccccc3c(=O)c2OC)c(OC)c1C | 96 | 
COc1cc(O)c2c(=O)c(OC)c(-c3ccc(OC)c(OC)c3)oc2c1 [RETUSIN] | 28 | 
O=c1c(O)c(-c2ccc(Cl)cc2)oc2ccccc12 | 102 | 
